Results on ten compounds are retold here after ChEMBL document CHEMBL2417407, “Regioselective synthesis of phenanthrenes and evaluation of their anti-oxidant based anti-inflammatory potential” (Eur J Med Chem, 2013).

Converted amounts (≈) assume the structure as drawn.

Series [1] deals with THP-1. In words: Antiinflammatory activity in human THP1 cells assessed as inhibition of LPS-stimulated TNF-alpha release at 10 uM incubated for 1 hr prior to LPS challenge measured after 24 hrs by sandwich ELISA relative to untreated control. Type of series: functional. Summed up: (§1)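 THP-1 cells were grown in RPMI 1640 with 10% heat-inactivated FBS, 1% non-essential amino acids, 1% glutamine, penicillin and streptomycin at 37 °C under 5% CO2. They were seeded at 2 × 10⁵ cells/well and pretreated with compound for 1 h in serum-free medium. LPS (E. coli O55:B5, 250 ng/mL) was then added for 24 h at 37 °C. Supernatant TNF-α was measured by sandwich ELISA, with LPS-stimulated cells taken as 0% inhibition. Triplicates, two independent experiments.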
Background: In an ELISA, binding on a coated surface is turned into a signal by an enzyme label.

Series [2] concerns THP-1. The series can be described thus: Antiinflammatory activity in human THP1 cells assessed as inhibition of LPS-stimulated TNF-alpha release at 100 uM incubated for 1 hr prior to LPS challenge measured after 24 hrs by sandwich ELISA relative to untreated control. The series is classed as functional. Summed up: as §1
The test system of series [3] is THP-1. In words: Antiinflammatory activity in human THP1 cells assessed as inhibition of LPS-stimulated TNF-alpha release at 50 uM incubated for 1 hr prior to LPS challenge measured after 24 hrs by sandwich ELISA relative to untreated control. Type of series: functional. Summed up: as §1
For series [4], the system named is THP-1. In words: Cytotoxicity against human THP1 cells assessed as cell viability at 10 uM after 24 hrs by CCK-8 assay relative to untreated control. The series is classed as cell-based. The conditions noted are these: thp-1, 24 h. The essentials:
(§2)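 THP-1 cells were seeded at 2 × 10⁵ cells/well and exposed to compound in serum-free medium for 24 h at 37 °C under 5% CO2. CCK-8 reagent was then added for 2 h and absorbance was read at 450 nm. Relative viability was calculated as absorbance of treated cells divided by absorbance of untreated cells. Triplicates, two independent experiments.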

Series [5] is described as follows: Antioxidant activity assessed as galvinoxyl free radical scavenging activity after 20 mins. Type of series: functional.
A short description of series [6]: Antioxidant activity assessed as ABTS free radical scavenging activity after 1 min. The series is classed as functional. The essentials: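 ABTS radical cation was generated from 7 mM ABTS stock and 2.45 mM potassium persulfate (final) left 16 h in the dark at room temperature. Working solution (1.0 mL) was added to the compound in methanol, giving final 1–100 µg/mL. Absorbance at 734 nm was read after exactly 1 min. Percent scavenging was calculated from absorbances as in the DPPH assay.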

For series [7], the system named is THP-1. In words: Cytotoxicity against human THP1 cells assessed as cell viability at 100 uM after 24 hrs by CCK-8 assay relative to untreated control. Type of series: cell-based. The conditions noted are these: thp-1, 24 h. The essentials:
as §2
(In general: Tetrazolium assays rely on reduction of a dye to a coloured formazan, in cell work by metabolically active cells.)

The subject of series [8] is THP-1. The series can be described thus: Cytotoxicity against human THP1 cells assessed as cell viability at 50 uM after 24 hrs by CCK-8 assay relative to untreated control. Type of series: cell-based. The conditions noted are these: thp-1, 24 h. The essentials:
as §2

In series [9] the test system is Radical scavenging activity. In words: Antioxidant activity assessed as DPPH free radical scavenging activity after 30 mins. The series is classed as functional. The essentials: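 Compound solution was mixed with 316 µM DPPH solution, giving final compound concentrations of 1, 5, 12.5, 25, 50 and 100 µg/mL. The mixture was shaken 1 min and incubated at 37 °C for 30 min. Absorbance was read at 517 nm and percent scavenging was calculated as [1 − (A1 − A2)/A0] × 100.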

For series [10], the system named is THP-1. In words: Antiinflammatory activity in human THP1 cells assessed as inhibition of LPS-stimulated TNF-alpha release at 1 uM incubated for 1 hr prior to LPS challenge measured after 24 hrs by sandwich ELISA relative to untreated control. The series is classed as functional. Summed up:
as §1

In series [11] the test system is THP-1. In words: Cytotoxicity against human THP1 cells assessed as cell viability at 1 uM after 24 hrs by CCK-8 assay relative to untreated control. Type of series: cell-based. To be noted: thp-1, 24 h. Summed up:
as §2

Series [12] concerns THP-1. In words: Antiinflammatory activity in human THP1 cells assessed as inhibition of LPS-stimulated TNF-alpha release incubated for 1 hr prior to LPS challenge measured after 24 hrs by sandwich ELISA. Type of series: functional, cell-based. Summed up:
as §1

As usually defined, the inhibition is the relative decrease from the control value, in per cent. The term IC50 denotes the concentration that gives 50% inhibition. With `c1ccc2c(c1)CCc1ccccc1-2`, the inhibition at 10 µM with THP-1 [1] is 0%. Moreover, the inhibition at 100 µM in the series on THP-1 [2] was 14.5%. Besides, the inhibition at 50 µM in the series with THP-1 [3] was 5%. Further, the “fold change (FC)” value in the series on THP-1 [4] amounted to 1.5; with THP-1 [7] it was 1.2; in the series with THP-1 [8], 1.3; with THP-1 [11], 1.6. Besides, the IC50 in [5], in [6] and in series [9] was more than 100 µg/mL in each case. In addition, in the series with THP-1 [10], the inhibition at 1 µM came out at 0%.
With `O=C1O[C@H]([C@@H](O)CO)C(O)=C1O` [ASCORBIC ACID], the values for the IC50 in [5], in series [6] and in series [9] were 5.23 µg/mL (≈ 29.7 µM), 29.17 µg/mL (≈ 166 µM) and 15.12 µg/mL (≈ 85.8 µM), respectively.
Consider `COc1cc(O)c2c(c1)CCc1c-2ccc(OC)c1O`, for which the inhibition at 10 µM with THP-1 [1] came out at 30%. In addition, the inhibition at 100 µM in the series with THP-1 [2] was found to be 94%. Further, in the series with THP-1 [3], the inhibition at 50 µM was 79%. In the series with THP-1 [12], the inhibition entry is “Dose-dependent effect”. Besides, the “fold change (FC)” value was 1.4 in the series on THP-1 [4], 1.1 in the series on THP-1 [7], 1.2 in the series on THP-1 [8] and 1.5 in the series with THP-1 [11]. Moreover, the IC50 in [5] amounted to 17.97 µg/mL (≈ 66 µM); in [6], 16.98 µg/mL (≈ 62.4 µM); in series [9] it was 27.8 µg/mL (≈ 102 µM). In addition, the inhibition at 1 µM with THP-1 [10] was 9%.
For `Cc1cc(C(C)(C)C)c(O)c(C(C)(C)C)c1` [BUTYLATED HYDROXYTOLUENE], the IC50 in series [5] amounted to 43.7 µg/mL (≈ 198 µM); in series [6] it was 36.11 µg/mL (≈ 164 µM); in series [9] it was 31.51 µg/mL (≈ 143 µM).
As to `COc1cc2c(c(OC)c1O)-c1ccc(O)cc1CC2` [FLAVANTHRIDIN], the inhibition at 10 µM with THP-1 [1] amounted to 17.5%. In addition, the inhibition at 100 µM in the series on THP-1 [2] worked out at 64%. The inhibition at 50 µM in the series with THP-1 [3] amounted to 47%. Also, the inhibition result with THP-1 [12] is “Dose-dependent effect”. Moreover, the “fold change (FC)” value was 1.4 in the series with THP-1 [4], 1.2 in the series on THP-1 [7], 1.3 with THP-1 [8] and 1.4 with THP-1 [11]. Besides, the IC50 in [5] was determined as 11.66 µg/mL (≈ 42.8 µM); in [6] it was 11.72 µg/mL (≈ 43 µM); in series [9], 10.28 µg/mL (≈ 37.8 µM). For the same compound, the inhibition at 1 µM in the series on THP-1 [10] worked out at 8%.
For the compound `COc1cc2ccc3cc(O)ccc3c2c(OC)c1O`, in the series on THP-1 [1], the inhibition at 10 µM is 15.5%. Also, the inhibition at 100 µM in the series with THP-1 [2] was determined as 67.5%. Moreover, in the series with THP-1 [3], the inhibition at 50 µM was 34%. Moreover, in the series with THP-1 [12], the inhibition result was “Dose-dependent effect”. For the same compound, the “fold change (FC)” value with THP-1 [4] is 1.3; in the series on THP-1 [7] it was 1; with THP-1 [8], 1.1; in the series on THP-1 [11], 1.4. The IC50 in series [5] is 11.79 µg/mL (≈ 43.6 µM); in series [6], 13.39 µg/mL (≈ 49.5 µM); in series [9], 11.18 µg/mL (≈ 41.4 µM). Further, the inhibition at 1 µM in the series on THP-1 [10] amounted to 3.5%.
Consider `COc1ccc2c(c1O)CCc1cc(O)cc(OC)c1-2`, for which the inhibition at 10 µM in the series on THP-1 [1] came out at 31%. Moreover, the inhibition at 100 µM in the series on THP-1 [2] worked out at 83%. Also, the inhibition at 50 µM in the series with THP-1 [3] was 70%. In addition, the inhibition entry with THP-1 [12] is “Dose-dependent effect”. The “fold change (FC)” value in the series with THP-1 [4] was determined as 1.3; with THP-1 [7], 1; in the series with THP-1 [8] it was 1.2; in the series with THP-1 [11], 1.3. Further, the IC50 in [5] is 17.04 µg/mL (≈ 62.6 µM); in series [6], 15.62 µg/mL (≈ 57.4 µM); in series [9], 32.5 µg/mL (≈ 119 µM). Also, the inhibition at 1 µM in the series on THP-1 [10] was 19.5%.
For `Oc1cc(O)c2c(c1)OC(c1ccc(O)c(O)c1)C(O)C2` (stereo unspecified) [CATECHIN], the IC50 in series [5] was found to be 18.03 µg/mL (≈ 62.1 µM); in [6], 11.46 µg/mL (≈ 39.5 µM); in [9], 15.6 µg/mL (≈ 53.7 µM).
Turning to `c1ccc2c(c1)ccc1ccccc12` [PHENANTHRENE], the inhibition at 10 µM in the series with THP-1 [1] stood at 0%. In addition, in the series on THP-1 [2], the inhibition at 100 µM turned out to be 8.5%. Moreover, the inhibition at 50 µM in the series with THP-1 [3] was determined as 6%. Besides, the “fold change (FC)” value with THP-1 [4] is on record as 1.3; in the series with THP-1 [7] it was 1.1; with THP-1 [8], 1.2; in the series on THP-1 [11] it was 1.4. The IC50 in series [5], in series [6] and in series [9] was more than 100 µg/mL each time. Moreover, the inhibition at 1 µM in the series on THP-1 [10] stood at 0%.
As to `COc1cc(/C=C/C(=O)CC(=O)/C=C/c2ccc(O)c(OC)c2)ccc1O` [CURCUMIN], the inhibition at 10 µM with THP-1 [1] worked out at 38%. Moreover, the inhibition at 100 µM with THP-1 [2] was 102%. In addition, the inhibition at 50 µM in the series on THP-1 [3] came to 95.5%. The inhibition result in the series with THP-1 [12] is “Dose-dependent effect”. In addition, the “fold change (FC)” value in the series with THP-1 [4] is listed as 1.5; with THP-1 [7], 0.5; with THP-1 [8] it was 0.9; in the series with THP-1 [11], 1.8. In addition, the IC50 in series [5] came to 17.03 µg/mL (≈ 46.2 µM); in series [6] it was 28.3 µg/mL (≈ 76.8 µM); in series [9] it was 11.41 µg/mL (≈ 31 µM). Further, the inhibition at 1 µM with THP-1 [10] amounted to 1.5%.
